Measurements from different studies.
Each line is one published result; the experiments were not run side by side.
Target: Protein kinase C eta type (PRKCH, Homo sapiens, UniProt P24723)

For Cn1cnc(Br)c1C1=CN(c2ncnc3[nH]cnc23)CCS1, the inhibition was 91.8% (enzyme activity; inhibitor; radiometric; 2 µM).
The activity vs control of CC(C)c1ccc(NC(=O)c2cccs2)c(-c2nc3ccccc3[nH]c2=O)c1 is reported as 108% (enzyme activity; inhibitor; 1 µM).
CC(C)CC(=O)N1CCc2nc(-c3ccc(Br)cc3)nc(N(C)Cc3ccccc3)c2C1 gave a remaining binding of 94% (cell-free assay; competition with immobilised ligand; 0.1 µM).
For Cn1cncc1C1=CN(c2ncnc3[nH]cnc23)CCS1, the inhibition was 83.6% (enzyme activity; inhibitor; radiometric; 2 µM).
The remaining binding of CNC(=O)c1ccc(Nc2ncc(C(F)(F)F)c(NCc3nccnc3N(C)S(C)(=O)=O)n2)cc1 is reported as 86% (cell-free assay; competition with immobilised ligand; 0.1 µM).
With O=C(Nc1cnn(-c2csc(C(=O)NC3COC3)c2)c1)Nc1ccccc1Cl the remaining activity was 103% (enzyme activity; inhibitor; 5 µM).
CN(c1ccnc(CNc2nc(Nc3ccc4c(c3)CC(=O)N4)ncc2C(F)(F)F)n1)S(C)(=O)=O gave a remaining binding of 100% (cell-free assay; competition with immobilised ligand; 1 µM).
The inhibition of COc1cc(-c2cc(-c3ccc(N4CCNCC4)cc3)cnc2C)cc(OC)c1OC is reported as 2% (enzyme activity; inhibitor; 0.1 µM).
With CS(=O)(=O)NCC[C@H](NC(=O)c1cncc2c1cnn2-c1ccc(F)cc1)c1ccnc(S(C)(=O)=O)c1 the remaining binding was 80% (cell-free assay; competition with immobilised ligand; 1 µM).
Cc1ccc(C(=O)Nc2ccc(CN3CCN(C)CC3)c(C(F)(F)F)c2)cc1C#Cc1cnc2cccnn12 gave a remaining activity of 91% (enzyme activity; 23.5 nM).
For CNC(=O)c1cc(Oc2ccc(NC(=O)Nc3ccc(Cl)c(C(F)(F)F)c3)cc2)ccn1, the inhibition was 0% (enzyme activity; inhibitor; 10 µM).
With O=C(Nc1cnn(-c2csc(C(=O)NC3COC3)c2)c1)Nc1c(F)cccc1Cl the remaining activity was 99% (enzyme activity; inhibitor; 5 µM).
C[C@@H]1CCN(c2nccc(-c3cnn4ncccc34)n2)C1 gave a remaining binding of 83% (binding; 1 µM).
With Cc1cnc(NC2CCOCC2)nc1-n1cnc(C(=O)NC(CN)c2cc(F)cc(Cl)c2)c1 (stereo not shown) the remaining activity was 100% (enzyme activity; inhibitor; radiometric; 1 µM).
COc1cc2ncnc(Nc3ccc(Oc4ccccc4)c(C)c3C)c2cc1OC gave an inhibition of 5% (enzyme activity; inhibitor; 1 µM).
With CC(=O)c1c(NS(C)(=O)=O)c2cc(-c3ccc(Cl)cc3)c(-c3ccc(Cl)cc3Cl)nc2n(C)c1=O the remaining binding was 91% (cell-free assay; competition with immobilised ligand; 1 µM).
For COc1cc(Cl)c(C(=O)N[C@@H](CN[C@H]2CC[C@@H](N)CC2)Cc2ccc(C#N)cc2)cc1-c1ccc(CN[C@H](C)c2ccc(C)cc2)o1, the remaining activity was 104% (enzyme activity; inhibitor; 1 µM).
The remaining binding of CC(C)(O)c1cncc(-c2nc3ccc(F)cc3n2C2CC2)c1 is reported as 98% (cell-free assay; competition with immobilised ligand; 1 µM).
CN1CC(Oc2cnc(C#N)cc2-c2ccn3nc(NC(=O)C4CC4)cc3c2)C1 has an inhibition of -11% (enzyme activity; inhibitor; 1 µM).
